Source: ChEMBL document CHEMBL4270526, “A novel NAE/UAE dual inhibitor LP0040 blocks neddylation and ubiquitination leading to growth inhibition and apoptosis of cancer cells” (Eur J Med Chem, 2018)
The source made the active and inactive calls. The rule behind the calls is not given here.

Columns and labels:
AGS [1] = assay: Cell cycle arrest in human AGS cells assessed as accumulation at G1 phase at 4 uM after 4 to 48 hrs by propidium iodide staining based flow cytometry (reference value: 22.82%); type: functional
Procedure, shortened: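 AGS cells seeded at 1 × 10^5/well and attached 24 h at 37 °C, 5% CO2. Exposed to 4 μM compound for varying times, then fixed in 70% ethanol at −20 °C overnight. Stained with PI/RNase buffer 15–20 min in the dark; 20000 cells per sample read by flow cytometry (488 nm excitation, FL-3 630 nm). Three repeats.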

[2] = target: T1, NEDD8 activating enzyme (Homo sapiens) (UniProt Q8TBC4+Q13564); assay: Inhibition of NAE in human AGS cells assessed as reduction in Cullins-NEDD8 conjugation level after 24 hrs by Western blot analysis; type: cell-based
Procedure, shortened: (§1)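 AGS cells given 2, 4, 6, 8 or 10 μM compound or 0.1% DMSO for 24 h, washed in ice-cold PBS and lysed in RIPA on ice. Equal protein loads run by SDS-PAGE: non-reducing for NEDD8/SUMO/Ub conjugates, reducing for p27, NRF2, CDT1 and cleaved caspase-3. Blotted to PVDF with primary antibody overnight at 4 °C and HRP secondary, ECL detection, densitometry. Three repeats.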

AGS [3] = assay: Synergistic antiproliferative activity against human AGS cells assessed as combination index constant at 1.25 uM after 48 hrs in presence of 7.5 nM BTZ by CCK8 assay; type: functional
Procedure, shortened: (§2)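 AGS cells at 6×10^3/well attached for 12 h, then exposed for 48 h to compound, bortezomib, or both at set concentrations. CCK-8 added for 4 h, then OD read at 450 nm. Inhibition rates E used for q = E(combo)/(E1+E2−E1×E2). Triplicate experiments.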

AGS [4] = assay: Induction of apoptosis in human AGS cells assessed as early apoptotic cells at 10 uM after 36 hrs by Annexin-V-FITC/propidium iodide staining based flow cytometry (reference value: 4.44%); type: functional
[5] = target: Protein kinase C alpha type (Homo sapiens) (UniProt P17252); assay: Inhibition of PKCalpha (unknown origin) at 30 uM relative to control
AGS [6] = assay: Induction of apoptosis in human AGS cells assessed as early apoptotic cells at 8 uM after 36 hrs by Annexin-V-FITC/propidium iodide staining based flow cytometry (reference value: 4.44%); type: functional
[7] = target: Aurora kinase A (Homo sapiens) (UniProt O14965); assay: Inhibition of AurA (unknown origin) at 30 uM relative to control
Sequence of Aurora kinase A (Homo sapiens) (O14965 whole entry): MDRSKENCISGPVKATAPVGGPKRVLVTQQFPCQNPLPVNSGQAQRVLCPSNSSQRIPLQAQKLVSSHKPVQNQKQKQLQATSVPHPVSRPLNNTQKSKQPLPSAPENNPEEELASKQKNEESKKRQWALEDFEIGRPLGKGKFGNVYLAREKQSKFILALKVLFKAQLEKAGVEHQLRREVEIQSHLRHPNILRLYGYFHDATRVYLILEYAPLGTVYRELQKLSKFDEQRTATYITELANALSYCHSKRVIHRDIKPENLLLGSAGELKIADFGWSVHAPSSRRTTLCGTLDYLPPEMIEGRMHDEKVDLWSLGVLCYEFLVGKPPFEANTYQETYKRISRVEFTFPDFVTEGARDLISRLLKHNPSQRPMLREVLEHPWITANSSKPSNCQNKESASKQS

AGS [8] = assay: Synergistic antiproliferative activity against human AGS cells assessed as combination index constant at 1.5 uM after 48 hrs in presence of 7.5 nM BTZ by CCK8 assay; type: functional; procedure, shortened: as §2
AGS [9] = assay: Induction of apoptosis in human AGS cells assessed as late apoptotic cells at 6 uM after 36 hrs by Annexin-V-FITC/propidium iodide staining based flow cytometry (reference value: 1.71%); type: functional
[10] = target: T1, NEDD8 activating enzyme (Homo sapiens); assay: Inhibition of recombinant human NAE assessed as reduction in Ubc12-NEDD8 conjugation level pretreated for 10 mins followed by Mg2+ and ATP addition measured after 60 mins by Western blot analysis; type: protein-complex assay
Procedure, shortened: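 Cell-free assay with recombinant human NAE 2.5 µM, NEDD8 250 µM and E2 Ubc12 50 µM (stock concentrations) plus inhibitor, preincubated 10 min at 37 °C. Reaction started with 10 mM Mg2+/ATP (stock), run 60 min at 37 °C, quenched with EDTA. Non-reducing 15% SDS-PAGE, Ubc12-NEDD8 thioester detected by western blot. No-ATP negative control.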

AGS [11] = assay: Induction of apoptosis in human AGS cells assessed as late apoptotic cells at 8 uM after 36 hrs by Annexin-V-FITC/propidium iodide staining based flow cytometry (reference value: 1.71%); type: functional
AGS [12] = assay: Induction of apoptosis in human AGS cells assessed as live cells at 4 uM after 36 hrs by Annexin-V-FITC/propidium iodide staining based flow cytometry (reference value: 92.84%); type: functional
AGS [13] = assay: Induction of apoptosis in human AGS cells assessed as late apoptotic cells at 10 uM after 36 hrs by Annexin-V-FITC/propidium iodide staining based flow cytometry (reference value: 1.71%); type: functional
AGS [14] = assay: Synergistic antiproliferative activity against human AGS cells assessed as combination index constant at 1 uM after 48 hrs in presence of 10 nM BTZ by CCK8 assay; type: functional; procedure, shortened: as §2
[15] = Antiproliferative activity against human LO2 cells after 48 hrs by CCK8 assay; type: cell-based, L02; settings: read-out: LC50
AGS [16] = assay: Induction of apoptosis in human AGS cells assessed as live cells at 6 uM after 36 hrs by Annexin-V-FITC/propidium iodide staining based flow cytometry (reference value: 92.84%); type: functional
[17] = Selectivity index, ratio of IC50 for human LO2 cells to IC50 for human AGS cells; type: toxicity; settings: LO2 cells versus AGS cells, read-out: Ratio IC50
AGS [18] = assay: Induction of apoptosis in human AGS cells assessed as necrotic cells at 10 uM after 36 hrs by Annexin-V-FITC/propidium iodide staining based flow cytometry (reference value: 1.01%); type: functional
AGS [19] = assay: Synergistic antiproliferative activity against human AGS cells assessed as combination index constant at 1.25 uM after 48 hrs in presence of 5 nM BTZ by CCK8 assay; type: functional; procedure, shortened: as §2
K562 = assay: Antiproliferative activity against human K562 cells after 48 hrs by CCK8 assay; type: functional, cell-based; settings: K562, 48 h
Procedure, shortened: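 Cells seeded at 6 × 10^3 cells/well and left 12 h at 37 °C, 5% CO2. Medium then replaced with serial compound dilutions, bortezomib as positive control. After 48 h, CCK-8 added for 4 h and absorbance read at 450 nm. Three repeats; IC50 from normalized nonlinear regression of inhibition curves.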

[20] = Antiproliferative activity against HUVEC after 48 hrs by CCK8 assay; type: cell-based; settings: human, read-out: LC50
AGS [21] = assay: Induction of apoptosis in human AGS cells assessed as increase in cleaved caspase-3 level up to 10 uM after 24 hrs by Western blot analysis; type: functional, cell-based; procedure, shortened: as §1
[22] = target: T1, NEDD8 activating enzyme (Homo sapiens); assay: Inhibition of NAE-mediated CRL neddylation in human AGS cells assessed as increase in NRF2 level up to 10 uM after 24 hrs by Western blot analysis; type: cell-based; procedure, shortened: as §1
[23] = Hemolytic activity against rabbit erythrocytes assessed as hemolysis at 100 uM measured after 1 hr; type: ADME, cell-based, Oryctolagus cuniculus, Erythrocyte; settings: read-out: Activity
Procedure, shortened: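 Rabbit erythrocytes pelleted at 3000 rpm for 10 min, washed twice and resuspended in PBS. Mixed 1:1 with 200 μM compound solution in PBS, 1 h at 37 °C. PBS served as 0% and 1% Triton X-100 as 100% hemolysis. After centrifugation, supernatant hemoglobin read at 540 nm; % hemolysis calculated relative to the Triton and PBS controls.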

[24] = Antiproliferative activity against HEK293T cells after 48 hrs by CCK8 assay; type: cell-based, HEK-293T; settings: human, read-out: LC50
AGS [25] = assay: Synergistic antiproliferative activity against human AGS cells assessed as combination index constant at 1.5 uM after 48 hrs in presence of 5 nM BTZ by CCK8 assay; type: functional; procedure, shortened: as §2

With `O=c1cc(-c2ccc(-c3ccccc3)cc2)c2ccc(N3CCC(NCCc4ccccc4)CC3)cc2o1` the Activity (AGS [1]) was 48.88%, the inhibition [2] was “Dose-dependent effect” and the CI (AGS [3]) was 3.1. The Activity (AGS [4]) was 38.71%, the inhibition [5] was 11.5% and the Activity (AGS [6]) was 50.39%. The inhibition [7] was 6.03%, the CI (AGS [8]) was 1.05 and the Activity (AGS [9]) was 35.77%. For the same compound, the inhibition [10] was “Dose-dependent effect”, the Activity (AGS [11]) was 35.01% and the Activity (AGS [12]) was 80.7%. It also gave an Activity (AGS [13]) of 44.73%, a CI (AGS [14]) of 1.14 and a CC50 at 48 h [15] of 13.5 µM. For the same compound, the Activity (AGS [16]) was 14.99%, the selectivity ratio [17] was 14 to 18 and the Activity (AGS [18]) was 9.14%. The CI (AGS [19]) was 4.34, the IC50 (K562) was 2.45 µM and the CC50 at 48 h [20] was 10.7 µM. The Activity (AGS [21]) was “Active”, the inhibition [22] was “Active” and the hemolysis at 1 h, 100 µM [23] was under 10%. The CC50 at 48 h [24] was 12.9 µM and the CI (AGS [25]) was 1.15.
